In ChEMBL document CHEMBL6115053, “Optimization and Characterization of N-Acetamide Indoles as Antimalarials That Target PfATP4” (J Med Chem, 2025):
≈ marks a conversion by molar mass, not a printed value. Where “and” joins values, the source holds several entries; their conditions need not be identical. Identical values can stand only once. Calls of active or inactive are those of the source. The calls are words filed in the database; no cut-off is given here.

Legend:
Plasmodium falciparum [1] = assay: Antiplasmodial activity against Plasmodium falciparum 3D7 infected in human […] cells incubated for 72 hrs; format: functional, organism-based; conditions: 3D7, 72 h
Plasmodium falciparum [2] = assay: Antiplasmodial activity against W454-resistant population 1 Plasmodium falciparum 3D7 harboring Plasmodium falciparum ATP4 L928F mutant by LDH assay; format: functional, organism-based
Plasmodium falciparum [3] = assay: Antiplasmodial activity against W454-resistant population 2 Plasmodium falciparum 3D7 harboring Plasmodium falciparum ATP4 L928F mutant by LDH assay; format: functional, organism-based
Plasmodium falciparum [4] = assay: Antiplasmodial activity against W454-resistant population 3 Plasmodium falciparum 3D7 harboring Plasmodium falciparum ATP4 L928F mutant by LDH assay; format: functional, organism-based
Plasmodium falciparum [5] = assay: Antiplasmodial activity against multidrug-resistant Plasmodium falciparum Dd2 harboring plasmodium falciparum ATP4 I398F/P990R/D1247Y mutant by SYBR green staining based analysis; format: functional, organism-based
Plasmodium falciparum [6] = assay: Antiplasmodial activity against multidrug-resistant Plasmodium falciparum Dd2 harboring plasmodium falciparum ATP4 G358S mutant by SYBR green staining based analysis; format: functional, organism-based
Plasmodium falciparum [7] = assay: Antiplasmodial activity against Plasmodium falciparum 3D7 infected in RBC assessed as reduction in extracellular parasite growth at 0.7 µM measured for 8 hrs by Giemsa-staining based microscopic analysis; parameters: scale not given: the % may be the effect or the level left
Plasmodium berghei [8] = assay: Antimalarial activity against Plasmodium berghei ANKA infected in female BALB/c mouse assessed as parasitemia at 30 mg/kg, po measured for 2 to 72 hrs post infection by Giemsa staining based light microscopy; format: functional; conditions: time 2-72 hrs
Plasmodium berghei [9] = assay: Antimalarial activity against Plasmodium berghei ANKA infected in female BALB/c mouse assessed as reduction in parasitemia at 30 mg/kg, po measured for 2 to 72 hrs post infection by Giemsa staining based light microscopy; format: functional; parameters: scale not given: the % may be the effect or the level left; conditions: time 2-72 hrs
Plasmodium falciparum [10] = assay: Antiplasmodial activity against asexual Plasmodium falciparum 3D7 infected in human […] cells assessed as reduction in parasite growth measured for 72 hrs by LDH assay; format: functional, organism-based; conditions: 3D7, 72 h
HepG2 = assay: Cytotoxicity against human HepG2 cells assessed as inhibition of cell growth incubated for 48 hrs by celltiterglo assay; format: toxicity, cell-based; conditions: hepg2, 48 h
[11] = Aqueous solubility in PBS buffer at pH 7.4; format: physicochemical
[12] = Metabolic stability in human liver microsome assessed as intrinsic clearance; format: ADME; conditions: microsomes
[13] = Metabolic stability in rat hepatocyte […] assessed as intrinsic clearance measured per 10^6 cells; format: ADME, cell-based; conditions: hepatocytes
[14] = Lipophilicity, logD of compound at pH 7.4 by shake-flask method; format: physicochemical; conditions: buffer
[15] = target: T1, P-type sodium-transporting ATPase4 (Plasmodium falciparum (isolate 3D7), UniProt A0A143ZZK9); assay: Inhibition of Plasmodium falciparum 3D7 ATP4
T1 sequence (A0A143ZZK9 whole entry): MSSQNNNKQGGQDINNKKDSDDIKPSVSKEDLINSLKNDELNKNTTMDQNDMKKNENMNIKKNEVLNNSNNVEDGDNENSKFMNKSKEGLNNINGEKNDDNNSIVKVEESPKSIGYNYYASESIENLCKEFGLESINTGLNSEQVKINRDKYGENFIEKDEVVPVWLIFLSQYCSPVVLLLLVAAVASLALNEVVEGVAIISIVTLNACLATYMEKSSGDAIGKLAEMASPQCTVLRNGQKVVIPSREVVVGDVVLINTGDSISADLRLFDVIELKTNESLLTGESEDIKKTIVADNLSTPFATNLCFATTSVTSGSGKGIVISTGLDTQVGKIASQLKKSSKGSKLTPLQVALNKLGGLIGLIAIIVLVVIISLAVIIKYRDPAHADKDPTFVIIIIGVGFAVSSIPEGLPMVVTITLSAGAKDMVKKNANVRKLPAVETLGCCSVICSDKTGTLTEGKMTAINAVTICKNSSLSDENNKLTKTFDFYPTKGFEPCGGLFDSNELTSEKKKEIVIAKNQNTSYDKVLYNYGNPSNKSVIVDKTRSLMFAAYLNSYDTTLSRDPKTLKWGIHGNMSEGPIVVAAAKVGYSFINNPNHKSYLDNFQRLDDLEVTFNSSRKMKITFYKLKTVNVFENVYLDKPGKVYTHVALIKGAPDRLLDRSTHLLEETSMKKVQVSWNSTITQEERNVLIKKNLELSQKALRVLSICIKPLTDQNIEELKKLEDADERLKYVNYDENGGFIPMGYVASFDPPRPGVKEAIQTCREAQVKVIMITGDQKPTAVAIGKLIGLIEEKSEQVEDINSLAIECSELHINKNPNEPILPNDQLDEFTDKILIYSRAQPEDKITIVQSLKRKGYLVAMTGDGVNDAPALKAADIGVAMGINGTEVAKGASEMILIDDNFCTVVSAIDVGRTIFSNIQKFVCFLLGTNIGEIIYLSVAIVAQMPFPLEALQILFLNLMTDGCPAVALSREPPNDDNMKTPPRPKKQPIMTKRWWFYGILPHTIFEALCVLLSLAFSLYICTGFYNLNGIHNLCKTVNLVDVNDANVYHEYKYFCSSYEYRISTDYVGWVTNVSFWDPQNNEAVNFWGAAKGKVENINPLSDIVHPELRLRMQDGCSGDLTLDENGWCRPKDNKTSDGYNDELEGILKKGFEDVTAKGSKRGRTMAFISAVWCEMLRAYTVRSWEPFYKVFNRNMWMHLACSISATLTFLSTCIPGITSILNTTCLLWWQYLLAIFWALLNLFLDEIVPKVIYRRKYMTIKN

[16] = Inhibition of Plasmodium falciparum Dd2 ATP4 G358S mutant assessed as reduction in Na+-ATPase activity incubated for 10 mins in presence of ATP
Procedure, shortened: (§1)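 Membranes were prepared from Dd2-Polδ parasites (wild-type PfATP4) or Dd2-Polδ-PfATP4G358S parasites. ATPase activity was read as Pi production, with 1 mM Na2ATP, at high [Na+] (152 mM) and low [Na+] (2 mM). PfATP4-associated activity is the high-Na+ minus low-Na+ Pi, expressed as % of the high-Na+ control, over a concentration range. Data are means ± SEM of 2–5 independent membrane preparations.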

[17] = Inhibition of Plasmodium falciparum Dd2 ATP4 assessed as reduction in Na+-ATPase activity incubated for 10 mins in presence of ATP; procedure, shortened: as §1
[18] = target: T2, P-type sodium-transporting ATPase4 (Plasmodium falciparum (isolate 3D7)) (UniProt A0A143ZZK9); assay: Inhibition of Plasmodium falciparum 3D7 ATP4 assessed as reduction in Na+-ATPase activity at 2 uM incubated for 10 mins under high [Na+] condition in absence of KAE609
T2 sequence (whole entry): T1 sequence (A0A143ZZK9 whole entry)

What does the source list for `N#Cc1cc(NC(=O)[C@H]2c3ccccc3C(=O)N(CC(F)(F)F)[C@@H]2c2cccnc2)ccc1F` [SJ-733]?
EC50 (Plasmodium falciparum [1]): 61 nM; EC50 (Plasmodium falciparum [2]): 579 nM; EC50 (Plasmodium falciparum [3]): 537 nM; EC50 (Plasmodium falciparum [4]): 533 nM; EC50 (Plasmodium falciparum [5]): 95 nM; EC50 (Plasmodium falciparum [6]): > 10000 nM; Activity (Plasmodium falciparum [7]): ~24%

With `C[C@@H]1CC[C@H]2[C@@H](C)C(=O)O[C@@H]3O[C@@]4(C)CC[C@@H]1[C@]32OO4` [ARTEMISININ] as the molecule, how does the Activity (Plasmodium berghei [8]) read?
Its Activity is 2.6%.

And the Activity (Plasmodium berghei [9])?
Its Activity is 92.4%.

Which EC50 (Plasmodium falciparum [10]) does the source give for `Cn1cc(-c2ccc3c(C#N)cn(CC(=O)Nc4ccccc4Cl)c3c2)cn1` here?
The EC50 was 240 nM.

And the CC50 (HepG2)?
The CC50 was over 40000 nM.

And the solubility kinetic [11]?
Its solubility kinetic is 4.9 µM (≈ 1.91 µg/mL).

What about the “intrinsic clearance (CLint)” value [12] of the same molecule?
The value was 62 µL/min/mg.

And the “intrinsic clearance (CLint)” value [13]?
Its value is 59 uL/min/10^6 cells.

What about the logD [14] of the same molecule?
Its logD is 3.

And the IC50 [15]?
The IC50 was 150 nM.

What about the IC50 [16] of the same molecule?
The IC50 was 1100 nM.

And the IC50 [17]?
The IC50 was 230 nM and 1100 nM.

And the inhibition [18]?
Its inhibition is “Active”.
